What all share (assay type): functional
For assay [1], the system named is Pseudomonas aeruginosa. Nature of the assay: Antibacterial activity against Pseudomonas aeruginosa ATCC 27853 at 35 degC after 18 to 24 hrs. The essentials:
(§1)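 Bactericidal endpoint (MBC) taken from the broth-dilution MIC tubes. 0.1 ml from each tube was spread on agar plates and c.f.u. counted after 18–24 h. MBC was the lowest concentration completely killing the bacteria.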

In assay [2] the test system is Candida albicans. Nature of the assay: Antifungal activity against Candida albicans at 37 degC after 3 to 4 days by agar dilution method. To be noted: for Activity: in the assay text read “agar diffusion method” for “agar dilution method”. The essentials: (§2)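 Agar well diffusion for fungi, compounds in DMSO. Sabouraud agar was adjusted to pH 5.7 and lawned with a saline spore suspension (a loopful in 3 ml). Plates were dried 1 h at 37 °C, then wells were punched. Incubation was 3–4 days at 37 °C, with controls in triplicate. Inhibition zones were measured against controls, with griseofulvin as standard.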
A general note: In agar dilution the substance is mixed into plates at graded concentrations.

The test system of assay [3] is Klebsiella pneumoniae. Nature of the assay: Antibacterial activity against Klebsiella pneumoniae ATCC 25922 at 37 degC after 24 hrs by disc diffusion method. The essentials:
(§3)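 Disc diffusion on nutrient agar. Plates were spread with 1–2 × […] c.f.u./ml inoculum (0.5 McFarland). Sterile 6.25 mm filter-paper discs were soaked in a known concentration of compound and placed on the agar. Plates were inverted and incubated 24 h at 37 °C. Inhibition zones (mm) were read against solvent and growth controls, with ciprofloxacin as reference.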
For orientation: Agar diffusion results depend on both activity and mobility in agar.

The test system of assay [4] is Trichophyton mentagrophytes. Nature of the assay: Antifungal activity against Trichophyton mentagrophytes at 37 degC after 3 to 4 days by agar dilution method. The following applies: in the assay text read “agar diffusion method” for “agar dilution method”. The essentials:
as §2

For assay [5], the system named is Aspergillus fumigatus. Nature of the assay: Antifungal activity against Aspergillus fumigatus at 35 degC after 48 hrs by broth dilution method. The essentials: (§4)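 Fungal MIC by broth dilution. Two-fold serial dilutions of compound in nutrient broth were inoculated with about 1.6 × 10⁴–6 × 10⁴ c.f.u./ml. Incubation was 48 h at 35 °C. MIC was the lowest concentration arresting fungal growth.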

Assay [6] has as its system Trichophyton mentagrophytes. Nature of the assay: Antifungal activity against Trichophyton mentagrophytes at 35 degC after 48 hrs by broth dilution method. The essentials: as §4
In assay [7] the test system is Talaromyces marneffei. Nature of the assay: Antifungal activity against Penicillium marneffei at 37 degC after 3 to 4 days by agar […] method. The essentials: as §2
Assay [8] deals with Candida albicans. Nature of the assay: Antifungal activity against Candida albicans at 35 degC after 48 hrs by broth dilution method. The essentials: as §4
Assay [9] relates to Pseudomonas aeruginosa. Nature of the assay: Antibacterial activity against Pseudomonas aeruginosa ATCC 27853 at 37 degC after 24 hrs by broth dilution method. To be noted: ATCC 27853, 24 h. The essentials: (§5)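 Broth dilution MIC. Nutrient broth held two-fold serial dilutions of compound and was inoculated with about 5 × 10⁵ c.f.u. of actively dividing bacteria. Cultures ran 24 h at 37 °C, with growth checked visually and spectrophotometrically. MIC was the lowest concentration arresting growth. Ciprofloxacin was the standard.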
A general note: Dilution methods test growth across graded concentrations, often in twofold steps.

Assay [10] deals with Aspergillus fumigatus. Nature of the assay: Antifungal activity against Aspergillus fumigatus at 35 degC after 48 hrs. The essentials:
(§6)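 Fungicidal endpoint (MFC). 0.1 ml from each broth-dilution tube was spread on agar plates and c.f.u. counted after 48 h at 35 °C. MFC was the lowest concentration killing 99.9% of the inoculum.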

In assay [11] the test system is Candida albicans. Nature of the assay: Antifungal activity against Candida albicans at 35 degC after 48 hrs. The essentials: as §6
Assay [12] concerns Escherichia coli. Nature of the assay: Antibacterial activity against Escherichia coli ATCC 25922 at 35 degC after 18 to 24 hrs. The essentials:
as §1

In assay [13] the test system is Escherichia coli. Nature of the assay: Antibacterial activity against Escherichia coli ATCC 25922 at 37 degC after 24 hrs by broth dilution method. The following applies: ATCC 25922, 24 h. The essentials: as §5
The test system of assay [14] is Pseudomonas aeruginosa. Nature of the assay: Antibacterial activity against Pseudomonas aeruginosa ATCC 27853 at 37 degC after 24 hrs by disc diffusion method. The essentials: as §3
The subject of assay [15] is Trichophyton mentagrophytes. Nature of the assay: Antifungal activity against Trichophyton mentagrophytes at 35 degC after 48 hrs. The essentials:
as §6

In assay [16] the test system is Staphylococcus aureus. Nature of the assay: Antibacterial activity against Staphylococcus aureus ATCC 25923 at 35 degC after 18 to 24 hrs. The essentials: as §1
For assay [17], the system named is Klebsiella pneumoniae. Nature of the assay: Antibacterial activity against Klebsiella pneumoniae ATCC 25922 at 37 degC after 24 hrs by broth dilution method. To be noted: recultured, in the assay text read “Klebsiella pneumoniae (recultured)” for “Klebsiella pneumoniae ATCC 25922”. The essentials: as §5
In assay [18] the test system is Escherichia coli. Nature of the assay: Antibacterial activity against Escherichia coli ATCC 25922 at 37 degC after 24 hrs by disc diffusion method. The essentials:
as §3

For assay [19], the system named is Staphylococcus aureus. Nature of the assay: Antibacterial activity against Staphylococcus aureus ATCC 25923 at 37 degC after 24 hrs by broth dilution method. The following applies: ATCC 25923, 24 h. The essentials: as §5
In assay [20] the test system is Talaromyces marneffei. Nature of the assay: Antifungal activity against Penicillium marneffei at 35 degC after 48 hrs. The essentials:
as §6

The test system of assay [21] is Aspergillus fumigatus. Nature of the assay: Antifungal activity against Aspergillus fumigatus at 37 degC after 3 to 4 days by agar […] method. The essentials: as §2
For assay [22], the system named is Talaromyces marneffei. Nature of the assay: Antifungal activity against Penicillium marneffei at 35 degC after 48 hrs by broth dilution method. The essentials:
as §4

In assay [23] the test system is Staphylococcus aureus. Nature of the assay: Antibacterial activity against Staphylococcus aureus ATCC 25923 at 37 degC after 24 hrs by disc diffusion method. The essentials: as §3
The test system of assay [24] is Klebsiella pneumoniae. Nature of the assay: Antibacterial activity against Klebsiella pneumoniae ATCC 25922 at 35 degC after 18 to 24 hrs. The following applies: recultured, in the assay text read “Klebsiella pneumoniae (recultured)” for “Klebsiella pneumoniae ATCC 25922”. The essentials:
as §1

This note sets out measurements from ChEMBL document CHEMBL1149771, “Antimicrobial studies of 2,4-dichloro-5-fluorophenyl containing oxadiazoles” (2008).

In general, MBC refers to the lowest tested concentration that kills the bacteria rather than only halting them. Low values mean more potent killing, high ones less potent killing. As usually defined, the MIC is the least concentration at which growth counts as inhibited. Low values mean greater potency, high ones weaker potency. A word on the MFC: it is the smallest concentration meeting the test's criterion for killing the fungus. The low end stands for greater fungicidal potency, the high end for weaker fungicidal potency.

Values after ≈ are worked out from the molar mass of the structure shown.

Take `Cc1ccc(OCc2nnc(-c3cc(F)c(Cl)cc3Cl)o2)cc1`: the MBC turned out to be 12.5 µg/mL (≈ 35.4 µM) in assay [1], 6.25 µg/mL (≈ 17.7 µM) in assay [12], 12.5 µg/mL (≈ 35.4 µM) in assay [16] and 25 µg/mL (≈ 70.8 µM) in assay [24]. The “inhibition zone (IZ)” value in [2] came out at 27 mm; in [3], 18 mm; in assay [4], 24 mm; in assay [7], 18 mm; in assay [14], 32 mm; in assay [18], 25 mm. Also, the entries for the “inhibition zone (IZ)” value in [21] and in assay [23] were 26 mm and 22 mm, respectively. Besides, the MIC was 6.25 µg/mL (≈ 17.7 µM) in [5]; 6.25 µg/mL (≈ 17.7 µM) in assay [6]; 6.25 µg/mL (≈ 17.7 µM) in assay [8]; 6.25 µg/mL (≈ 17.7 µM) in [9]; 6.25 µg/mL (≈ 17.7 µM) in [13]; 12.5 µg/mL (≈ 35.4 µM) in assay [17]. Also, the minimal inhibitory concentration (MIC) in assay [19] and in assay [22] was 6.25 µg/mL (≈ 17.7 µM) in each case. In addition, the minimum fungicidal concentration (MFC) in assay [10] was 12.5 µg/mL (≈ 35.4 µM); in assay [11], 6.25 µg/mL (≈ 17.7 µM); in assay [15], 6.25 µg/mL (≈ 17.7 µM); in assay [20] it was 12.5 µg/mL (≈ 35.4 µM).
With `Cc1cc(Cl)ccc1OCc1nnc(-c2cc(-c3cc(F)c(Cl)cc3Cl)nc3ccccc23)o1`, the MBC is 50 µg/mL (≈ 97.1 µM) in assay [1], over 100 µg/mL in assay [12], 25 µg/mL (≈ 48.6 µM) in assay [16] and over 100 µg/mL in assay [24]. For the same compound, the Activity in [2], in assay [3], in assay [7] and in assay [18] was over 100 µg/mL throughout. Moreover, the “inhibition zone (IZ)” value in assay [4] worked out at 19 mm; in [14], 12 mm; in assay [21], 12 mm; in [23], 17 mm. For the same compound, the MIC in assay [5] is 12.5 µg/mL (≈ 24.3 µM); in [6], 6.25 µg/mL (≈ 12.1 µM); in assay [8] it was over 100 µg/mL; in assay [9], 12.5 µg/mL (≈ 24.3 µM); in assay [13] it was over 100 µg/mL; in assay [17], over 100 µg/mL. The figures for the minimum inhibitory concentration (MIC) in assay [19] and in assay [22] were 6.25 µg/mL (≈ 12.1 µM) and over 100 µg/mL, respectively. Besides, the MFC was 50 µg/mL (≈ 97.1 µM) in assay [10], over 100 µg/mL in assay [11], 12.5 µg/mL (≈ 24.3 µM) in assay [15] and over 100 µg/mL in assay [20].
Turning to `Cc1cc(OCc2nnc(-c3cc(-c4cc(F)c(Cl)cc4Cl)nc4ccccc34)o2)ccc1Cl`, the MBC was 25 µg/mL (≈ 48.6 µM) in [1], 25 µg/mL (≈ 48.6 µM) in assay [12], over 100 µg/mL in [16] and over 100 µg/mL in [24]. Moreover, the Activity in assay [2], in assay [3], in assay [4] and in assay [23] was over 100 µg/mL in each case. In addition, the MIC was 12.5 µg/mL (≈ 24.3 µM) in assay [5]; over 100 µg/mL in assay [6]; over 100 µg/mL in [8]; 6.25 µg/mL (≈ 12.1 µM) in assay [9]; 12.5 µg/mL (≈ 24.3 µM) in assay [13]; over 100 µg/mL in assay [17]. The MIC in assay [19] was over 100 µg/mL; in [22] it was 12.5 µg/mL (≈ 24.3 µM). Besides, the “inhibition zone (IZ)” value in assay [7] came to 12 mm; in assay [14] it was 26 mm; in assay [18], 17 mm; in assay [21] it was 15 mm. Also, the MFC in [10] was 25 µg/mL (≈ 48.6 µM); in assay [11], over 100 µg/mL; in assay [15], over 100 µg/mL; in [20], 50 µg/mL (≈ 97.1 µM).
Consider `Fc1cc(-c2cc(-c3nnc(COc4ccc(Cl)cc4)o3)c3ccccc3n2)c(Cl)cc1Cl`, for which the MBC in assay [1] was 25 µg/mL (≈ 49.9 µM); in [12] it was 6.25 µg/mL (≈ 12.5 µM); in [16], 12.5 µg/mL (≈ 25 µM); in assay [24], 25 µg/mL (≈ 49.9 µM). Besides, the “inhibition zone (IZ)” value in [2] turned out to be 12 mm; in assay [3], 18 mm; in assay [4] it was 15 mm; in assay [7] it was 20 mm; in [14], 32 mm; in assay [18], 25 mm. The “inhibition zone (IZ)” value in assay [21] came to 16 mm; in assay [23] it was 19 mm. In addition, the MIC in assay [5] was found to be 6.25 µg/mL (≈ 12.5 µM); in assay [6], 6.25 µg/mL (≈ 12.5 µM); in [8], 12.5 µg/mL (≈ 25 µM); in [9] it was 6.25 µg/mL (≈ 12.5 µM); in assay [13], 6.25 µg/mL (≈ 12.5 µM); in assay [17], 12.5 µg/mL (≈ 25 µM). Also, the MIC in assay [19] and in assay [22] was 6.25 µg/mL (≈ 12.5 µM) each time. Besides, the MFC in assay [10] was 25 µg/mL (≈ 49.9 µM); in assay [11] it was 50 µg/mL (≈ 99.9 µM); in assay [15], 12.5 µg/mL (≈ 25 µM); in assay [20], 12.5 µg/mL (≈ 25 µM).
